Laboratory results taken from ChEMBL document CHEMBL1944562, “Design, synthesis of some new (2-aminothiazol-4-yl)methylester derivatives as possible antimicrobial and antitubercular agents” (2012).
≈ marks a conversion by molar mass, not a printed value.

Legend:
Assay type in all cases: functional
[1] = tested on: Mycolicibacterium smegmatis; assay: Antitubercular activity against Mycobacterium smegmatis ATCC 19420 after 7 days by resazurin assay; conditions: ATCC 19420, 168 h
Method in brief: (§1)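 Middlebrook 7H9 broth with 10% OADC, culture adjusted to McFarland 2. 50 µL culture added to 150 µL fresh medium. Stocks at 2 mg/mL in DMF, tested first at 1, 10 and 100 µg/mL, then at 0.3125-5 µg/mL. DMF controls. After 7 days at 37 °C, 0.01% resazurin added. Blue-to-pink change read for MIC.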

[2] = tested on: Mycolicibacterium fortuitum; assay: Antitubercular activity against Mycobacterium fortuitum ATCC 19542 after 7 days by resazurin assay; conditions: ATCC 19542, 168 h; method in brief: as §1
[3] = tested on: Mycobacterium tuberculosis; assay: Antitubercular activity against Mycobacterium tuberculosis H37Rv assessed as growth inhibition after 7 days by resazurin assay
Method in brief: (§2)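 M. tuberculosis H37Rv ATCC 27294 grown in Middlebrook 7H9 broth with 10% OADC and adjusted to McFarland 2. Culture was diluted 1:4 into fresh medium. Compounds came from 2 mg/mL DMF stocks, screened first at 1, 10 and 100, then at 0.3125–5. DMF-only controls were included. After 7 days at 37 °C, 0.01% resazurin was added; a blue-to-pink change marked growth, and the MIC was read.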

[4] = tested on: Escherichia coli; assay: Antibacterial activity against Escherichia coli ATCC 25922 after 16 to 18 hrs by […]
[5] = tested on: Staphylococcus aureus; assay: Antibacterial activity against Staphylococcus aureus ATCC 25923 after 16 to 18 hrs by serial plate dilution method
[6] = tested on: Pseudomonas aeruginosa; assay: Antibacterial activity against Pseudomonas aeruginosa ATCC 27853 after 16 to 18 hrs by […]
[7] = tested on: Klebsiella pneumoniae; assay: Antibacterial activity against Klebsiella pneumoniae after 16 to 18 hrs by […]
[8] = tested on: Bacillus subtilis; assay: Antibacterial activity against Bacillus subtilis after 16 to 18 hrs by […]
[9] = tested on: Escherichia coli; assay: Antibacterial activity against Escherichia coli ATCC 25922 at MIC after 3 to 4 days
Method in brief: (§3)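 Agar well diffusion on seeded agar plates, 20 mL agar per dish, dried 1 h at 37 °C. Wells punched and loaded with test compound in DMSO at its MIC. DMSO-only control. Plates run in triplicate and kept 3-4 days at 37 °C. Inhibition zone diameter measured.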

[10] = tested on: Staphylococcus aureus; assay: Antibacterial activity against Staphylococcus aureus ATCC 25923 at […] after 3 to 4 days; method in brief: as §3
[11] = tested on: Pseudomonas aeruginosa; assay: Antibacterial activity against Pseudomonas aeruginosa ATCC 27853 at MIC after 3 to 4 days; method in brief: as §3
[12] = tested on: Klebsiella pneumoniae; assay: Antibacterial activity against Klebsiella pneumoniae at MIC after 3 to 4 days; method in brief: as §3
[13] = tested on: Bacillus subtilis; assay: Antibacterial activity against Bacillus subtilis at MIC after 3 to 4 days; method in brief: as §3
[14] = tested on: Aspergillus flavus; assay: Antifungal activity against Aspergillus flavus NCIM N0.524 after 3 to 4 days by serial plate dilution method
[15] = tested on: Aspergillus fumigatus; assay: Antifungal activity against Aspergillus fumigatus NCIM N0.902 after 3 to 4 days by serial plate dilution method
[16] = tested on: Talaromyces marneffei; assay: Antifungal activity against Penicillium marneffei after 3 to 4 days by serial plate dilution method
[17] = tested on: Trichophyton mentagrophytes; assay: Antifungal activity against Trichophyton mentagrophytes after 3 to 4 days by serial plate dilution method
[18] = tested on: Candida albicans; assay: Antifungal activity against Candida albicans after 3 to 4 days by serial plate dilution method
[19] = tested on: Aspergillus flavus; assay: Antifungal activity against Aspergillus flavus NCIM N0.524 at MIC after 3 to 4 days
Method in brief: (§4)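 Fungal suspension made by transferring a loopful of culture to 3 mL saline and seeding agar plates, 20 mL agar per dish, dried 1 h at 37 °C. Punched wells loaded with test compound in DMSO at its MIC. DMSO-only control. Triplicate plates held 3-4 days at 37 °C. Inhibition zone diameter measured.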

[20] = tested on: Aspergillus fumigatus; assay: Antifungal activity against Aspergillus fumigatus NCIM N0.902 at MIC after 3 to 4 days; method in brief: as §4
[21] = tested on: Talaromyces marneffei; assay: Antifungal activity against Penicillium marneffei at MIC after 3 to 4 days; method in brief: as §4
[22] = tested on: Trichophyton mentagrophytes; assay: Antifungal activity against Trichophyton mentagrophytes at MIC after 3 to 4 days; method in brief: as §4
[23] = tested on: Candida albicans; assay: Antifungal activity against Candida albicans at MIC after 3 to 4 days; method in brief: as §4
[24] = tested on: Mycobacterium tuberculosis; assay: Antitubercular activity against Mycobacterium tuberculosis H37Rv after 7 days by resazurin assay; conditions: 168 h; method in brief: as §2

| Compound | MIC [1] | MIC [2] | growth inhibition (GI) [3] | MIC [7] | MIC [8] | diameter of the inhibition zone (DIZ) [9] | diameter of the inhibition zone (DIZ) [10] | diameter of the inhibition zone (DIZ) [11] | diameter of the inhibition zone (DIZ) [12] | diameter of the inhibition zone (DIZ) [13] | MIC [14] | MIC [15] | MIC [16] | MIC [17] | MIC [18] | diameter of the inhibition zone (DIZ) [19] | diameter of the inhibition zone (DIZ) [20] | diameter of the inhibition zone (DIZ) [21] | diameter of the inhibition zone (DIZ) [22] | MIC [24] | also measured |
| --- | --- | --- | --- | --- | --- | --- | --- | --- | --- | --- | --- | --- | --- | --- | --- | --- | --- | --- | --- | --- | --- |
| Nc1nc(COC(=O)c2cccs2)cs1 | 10 µg/mL (≈ 41.6 µM) | 10 µg/mL (≈ 41.6 µM) | <90% | 25 µg/mL (≈ 104 µM) | 25 µg/mL (≈ 104 µM) | 16 mm | 11 mm | 16 mm | <10 mm | <10 mm | 25 µg/mL (≈ 104 µM) | 6.25 µg/mL (≈ 26 µM) | 25 µg/mL (≈ 104 µM) | 6.25 µg/mL (≈ 26 µM) | 12.5 µg/mL (≈ 52 µM) | <10 mm | 16 mm | <10 mm | 16 mm | 10 µg/mL (≈ 41.6 µM) | MIC [4]: 6.25 µg/mL (≈ 26 µM); MIC [5]: 12.5 µg/mL (≈ 52 µM); MIC [6]: 6.25 µg/mL (≈ 26 µM); diameter of the inhibition zone (DIZ) [23]: 11 mm |
| Nc1nc(COC(=O)c2cccc([N+](=O)[O-])c2Cl)cs1 | 1 µg/mL (≈ 3.19 µM) | 10 µg/mL (≈ 31.9 µM) | 90% | 6.25 µg/mL (≈ 19.9 µM) | 12.5 µg/mL (≈ 39.8 µM) | 11 mm | 11 mm | <10 mm | 16 mm | 11 mm | 25 µg/mL (≈ 79.7 µM) | 25 µg/mL (≈ 79.7 µM) | 12.5 µg/mL (≈ 39.8 µM) | 25 µg/mL (≈ 79.7 µM) | 25 µg/mL (≈ 79.7 µM) | <10 mm | <10 mm | 11 mm | <10 mm | 0.625 µg/mL (≈ 1.99 µM) | MIC [4]: 12.5 µg/mL (≈ 39.8 µM); MIC [5]: 12.5 µg/mL (≈ 39.8 µM); MIC [6]: 25 µg/mL (≈ 79.7 µM); diameter of the inhibition zone (DIZ) [23]: <10 mm |
| Cc1cc(C2CCCCC2)n(O)c(=O)c1.NCCO [CICLOPIROX OLAMINE] | – | – | – | – | – | – | – | – | – | – | 6.25 µg/mL | 6.25 µg/mL | 6.25 µg/mL | 6.25 µg/mL | 6.25 µg/mL | 25 mm | 25 mm | 20 mm | 27 mm | – | diameter of the inhibition zone (DIZ) [23]: 20 mm |
| O=C(O)c1cn(C2CC2)c2cc(N3CCNCC3)c(F)cc2c1=O [CIPROFLOXACIN] | – | – | – | 6.25 µg/mL (≈ 18.9 µM) | 1.56 µg/mL (≈ 4.71 µM) | 30 mm | 22 mm | 16 mm | 23 mm | 21 mm | – | – | – | – | – | – | – | – | – | – | – |
| NNC(=O)c1ccncc1 [ISONIAZID] | 50 µg/mL (≈ 365 µM) | 12.5 µg/mL (≈ 91.1 µM) | 95% | – | – | – | – | – | – | – | – | – | – | – | – | – | – | – | – | 0.7 µg/mL (≈ 5.1 µM) | – |
| CO[C@H]1/C=C/O[C@@]2(C)Oc3c(C)c(O)c4c(O)c(c(/C=N/N5CCN(C)CC5)c(O)c4c3C2=O)NC(=O)/C(C)=C\C=C\[C@H](C)[C@H](O)[C@@H](C)[C@@H](O)[C@@H](C)[C@H](OC(C)=O)[C@@H]1C [RIFAMPIN] | 1.5 µg/mL (≈ 1.82 µM) | 1.5 µg/mL (≈ 1.82 µM) | 95% | – | – | – | – | – | – | – | – | – | – | – | – | – | – | – | – | 0.5 µg/mL (≈ 0.608 µM) | – |
